From ChEMBL document CHEMBL1134978, “Novel 2,5-dideoxystreptamine derivatives targeting the ribosomal decoding site RNA” (Bioorg Med Chem Lett, 2002)

Molecular target: Nucleic Acid
Experiment: In vitro inhibition of decoding site of bacterial rRNA (within the 30S ribosomal subunit) encoding luciferase reporter in transcription-translation assay
Assay type: functional, Bacteria
Method in brief: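 Coupled transcription–translation in bacterial S30 extract. Compounds were preincubated with the extract, then NTPs, amino acids and a plasmid encoding firefly luciferase were added, and plates were incubated 20 min at 25 °C. After chilling on ice, luciferin substrate was added for 15 min at room temperature and luminescence was read. Doses spanned 1 mM to 100 nM with six replicates per concentration. IC50 came from a variable-slope fit of light units vs log(c).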

SMILES	IC50 [µM]
NC1CC(N)C(C(=O)NCCCN2CCCC2=O)CC1O (configuration not stated)	> 1000
NC1CC(N)C(C(=O)N2CCNCC2)CC1O (configuration not stated)	> 1000
NC1CC(N)C(C(=O)N2CCN(C3=NCCCN3)CC2)CC1O (configuration not stated)	> 1000
NC1CC(N)C(C(=O)Nc2ccc(-n3ccnc3)cc2)CC1O (configuration not stated)	290
NC1CC(N)C(C(=O)Nc2ccc(-c3cnco3)cc2)CC1O (configuration not stated)	59
N[C@@H]1C[C@H](N)[C@@H](O)[C@H](O)[C@H]1O	> 1000
NC1CC(N)C(OC2OC(CO)C(O)C(O)C2N)C(O)C1O (configuration not stated)	3.9
NC(=O)C1CC(O)C(N)CC1N (configuration not stated)	> 1000
N#Cc1cccc(NC(=O)C2CC(O)C(N)CC2N)c1 (configuration not stated)	450
NC(=O)[C@H]1CCCN1C(=O)C1CC(O)C(N)CC1N (some centres not stated)	> 1000
NC1CC(N)C(C(=O)NCCN2CCOCC2)CC1O (configuration not stated)	> 1000
NC1CC(N)C(C(=O)N2CCC3(CC2)OCCO3)CC1O (configuration not stated)	> 1000
